ChEMBL document CHEMBL1926569, “Novel (E)-1-(4-methyl-2-(alkylamino)thiazol-5-yl)-3-arylprop-2-en-1-ones as potent antimicrobial agents” (2011)

Experiments:
Aspergillus niger [1] = experiment: Antifungal activity against Aspergillus niger ATCC 6275 incubated for 72 hrs followed by serial sub-cultivation for 72 hrs by serial dilution technique; format: functional; conditions: ATCC 6275, 72 h
In short: (§1)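 MFC: material from 72 h malt broth microdilution wells was serially sub-cultured into fresh broth plates and incubated a further 72 h at 28 °C. Fungicidal concentration is taken from growth after sub-culture. Duplicate, repeated three times.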

Aspergillus ochraceus [2] = experiment: Antifungal activity against Aspergillus ochraceus ATCC 12066 incubated for 72 hrs followed by serial sub-cultivation for 72 hrs by serial dilution technique; format: functional; conditions: ATCC 12066, 72 h; in short: as §1
Penicillium ochrochloron [3] = experiment: Antifungal activity against Penicillium ochrochloron ATCC 9112 incubated for 72 hrs followed by serial sub-cultivation for 72 hrs by serial dilution technique; format: functional; conditions: ATCC 9112, 72 h; in short: as §1
Aspergillus niger [4] = experiment: Antifungal activity against Aspergillus niger ATCC 6275 after 72 hrs by serial dilution technique; format: functional; conditions: ATCC 6275, 72 h
In short: (§2)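 Modified microdilution in 96-well plates. Fungi were kept on malt agar at 4 °C. Spores were washed off in sterile 0.85% saline with 0.1% Tween 80. Compounds were dissolved at 1 mg/ml in 5% DMSO with 0.1% Tween 80 and added to malt broth with inoculum. Plates were shaken at 160 rpm for 72 h at 28 °C. Duplicate, repeated three times.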

Trichoderma viride [5] = experiment: Antifungal activity against Trichoderma viride IAM 5061 after 72 hrs by serial dilution technique; format: functional; conditions: IAM 5061, 72 h; in short: as §2
Aspergillus fumigatus [6] = experiment: Antifungal activity against Aspergillus fumigatus isolated from human incubated for 72 hrs followed by serial sub-cultivation for 72 hrs by serial dilution technique; format: functional; in short: as §1
Aspergillus flavus [7] = experiment: Antifungal activity against Aspergillus flavus ATCC 9643 incubated for 72 hrs followed by serial sub-cultivation for 72 hrs by serial dilution technique; format: functional; conditions: ATCC 9643, 72 h; in short: as §1
Penicillium ochrochloron [8] = experiment: Antifungal activity against Penicillium ochrochloron ATCC 9112 after 72 hrs by serial dilution technique; format: functional; conditions: ATCC 9112, 72 h; in short: as §2
Candida albicans [9] = experiment: Antifungal activity against Candida albicans isolated from human incubated for 72 hrs followed by serial sub-cultivation for 72 hrs by serial dilution technique; format: functional; in short: as §1
Trichoderma viride [10] = experiment: Antifungal activity against Trichoderma viride IAM 5061 incubated for 72 hrs followed by serial sub-cultivation for 72 hrs by serial dilution technique; format: functional; conditions: IAM 5061, 72 h; in short: as §1
Aspergillus ochraceus [11] = experiment: Antifungal activity against Aspergillus ochraceus after 72 hrs by serial dilution technique
Talaromyces funiculosus [12] = experiment: Antifungal activity against Penicillium funiculosum ATCC 36839 after 72 hrs by serial dilution technique; format: functional; conditions: ATCC 36839, 72 h; in short: as §2
Aspergillus ochraceus [13] = experiment: Antifungal activity against Aspergillus ochraceus ATCC 12066 after 72 hrs by serial dilution technique; format: functional; conditions: ATCC 12066, 72 h; in short: as §2
Aspergillus flavus [14] = experiment: Antifungal activity against Aspergillus flavus ATCC 9643 after 72 hrs by serial dilution technique; format: functional; conditions: ATCC 9643, 72 h; in short: as §2
Talaromyces funiculosus [15] = experiment: Antifungal activity against Penicillium funiculosum ATCC 36839 incubated for 72 hrs followed by serial sub-cultivation for 72 hrs by serial dilution technique; format: functional; conditions: ATCC 36839, 72 h; in short: as §1
Candida albicans [16] = experiment: Antifungal activity against Candida albicans isolated from human after 72 hrs by serial dilution technique; format: functional; in short: as §2
Aspergillus fumigatus [17] = experiment: Ratio of ketoconazole to compound for Aspergillus fumigatus isolated from human; format: functional
Micrococcus flavus [18] = experiment: Antibacterial activity against Micrococcus flavus ATCC 10240 after 24 hrs by microdilution method; format: functional; conditions: ATCC 10240, 24 h
In short: (§3)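 Broth microdilution in 96-well plates. Bacterial suspensions were adjusted in sterile saline to 1.0 × 10⁵ CFU/ml, prepared daily and kept at 4 °C. Compound was added to LB broth with 1.0 × 10⁴ CFU per well and shaken at 160 rpm for 24 h at […] (so in the source). MIC is the lowest concentration with no visible growth under a binocular microscope. OD655 was also read. Duplicate, repeated three times.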

Trichoderma viride [19] = experiment: Ratio of bifonazole to compound for Trichoderma viride IAM 5061; format: functional
Candida albicans [20] = experiment: Ratio of ketoconazole to compound for Candida albicans isolated from human; format: functional
Listeria monocytogenes [21] = experiment: Antibacterial activity against Listeria monocytogenes NCTC 7973 after 24 hrs by microdilution method; format: functional; conditions: NCTC 7973, 24 h; in short: as §3
Escherichia coli [22] = experiment: Antibacterial activity against Escherichia coli ATCC 35210 incubated for 24 hrs followed by serial sub-cultivation for 24 hrs by microdilution; format: functional; conditions: ATCC 35210, 24 h
In short: (§4)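 MBC: after the 24 h LB broth microdilution (1.0 × 10⁴ CFU per well, 160 rpm), wells were serially sub-cultured into fresh broth plates and incubated a further 24 h. MBC is the lowest concentration with no visible growth, taken as 99.5% killing of the original inoculum. Duplicate, repeated three times.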

Aspergillus ochraceus [23] = experiment: Ratio of ketoconazole to compound for Aspergillus ochraceus ATCC 12066; format: functional
Candida albicans [24] = experiment: Ratio of bifonazole to compound for Candida albicans isolated from human; format: functional
Pseudomonas aeruginosa [25] = experiment: Antibacterial activity against Pseudomonas aeruginosa ATCC 27853 incubated for 24 hrs followed by serial sub-cultivation for 24 hrs by microdilution; format: functional; conditions: ATCC 27853, 24 h; in short: as §4
Aspergillus niger [26] = experiment: Ratio of bifonazole to compound for Aspergillus niger ATCC 6275; format: functional
Penicillium ochrochloron [27] = experiment: Ratio of ketoconazole to compound for Penicillium ochrochloron ATCC 9112; format: functional
Salmonella typhimurium [28] = experiment: Antibacterial activity against Salmonella Typhimurium ATCC 13311 after 24 hrs by microdilution method; format: functional, Salmonella enterica subsp. enterica serovar Typhimurium; conditions: Salmonella enterica, ATCC 13311, 24 h; in short: as §3
Pseudomonas aeruginosa [29] = experiment: Ratio of ampicillin MIC to compound MIC for Pseudomonas aeruginosa ATCC 27853; format: functional
Escherichia coli [30] = experiment: Antibacterial activity against Escherichia coli ATCC 35210 after 24 hrs by microdilution method; format: functional; conditions: ATCC 35210, 24 h; in short: as §3
Penicillium ochrochloron [31] = experiment: Ratio of bifonazole to compound for Penicillium ochrochloron ATCC 9112; format: functional
Staphylococcus aureus [32] = experiment: Antibacterial activity against Staphylococcus aureus ATCC 6538 incubated for 24 hrs followed by serial sub-cultivation for 24 hrs by microdilution method; format: functional; conditions: ATCC 6538, 24 h; in short: as §4
Bacillus cereus [33] = experiment: Antibacterial activity against clinical isolate of Bacillus cereus incubated for 24 hrs followed by serial sub-cultivation for 24 hrs by microdilution; format: functional; in short: as §4
Talaromyces funiculosus [34] = experiment: Ratio of bifonazole to compound for Penicillium funiculosum ATCC 36839; format: functional
Staphylococcus aureus [35] = experiment: Antibacterial activity against Staphylococcus aureus ATCC 6538 after 24 hrs by microdilution method; format: functional; conditions: ATCC 6538, 24 h; in short: as §3
Listeria monocytogenes [36] = experiment: Antibacterial activity against Listeria monocytogenes NCTC 7973 incubated for 24 hrs followed by serial sub-cultivation for 24 hrs by microdilution; format: functional; conditions: NCTC 7973, 24 h; in short: as §4
Aspergillus ochraceus [37] = experiment: Ratio of bifonazole to compound for Aspergillus ochraceus ATCC 12066; format: functional
Bacillus cereus [38] = experiment: Antibacterial activity against clinical isolate of Bacillus cereus after 24 hrs by microdilution method; format: functional; in short: as §3
Micrococcus flavus [39] = experiment: Antibacterial activity against Micrococcus flavus ATCC 10240 incubated for 24 hrs followed by serial sub-cultivation for 24 hrs by microdilution; format: functional; conditions: ATCC 10240, 24 h; in short: as §4
Pseudomonas aeruginosa [40] = experiment: Antibacterial activity against Pseudomonas aeruginosa ATCC 27853 after 24 hrs by microdilution method; format: functional; conditions: ATCC 27853, 24 h; in short: as §3
Salmonella typhimurium [41] = experiment: Antibacterial activity against Salmonella Typhimurium ATCC 13311 incubated for 24 hrs followed by serial sub-cultivation for 24 hrs by microdilution; format: functional, Salmonella enterica subsp. enterica serovar Typhimurium; conditions: Salmonella enterica, ATCC 13311, 24 h; in short: as §4
Enterococcus faecalis [42] = experiment: Antibacterial activity against Enterococcus faecalis isolated from human after 24 hrs by microdilution method; format: functional; in short: as §3
Enterococcus faecalis [43] = experiment: Antibacterial activity against Enterococcus faecalis isolated from human incubated for 24 hrs followed by serial sub-cultivation for 24 hrs by microdilution; format: functional; in short: as §4

CC(=O)N1CCN(c2ccc(OCC3COC(Cn4ccnc4)(c4ccc(Cl)cc4Cl)O3)cc2)CC1 (centres undefined) [KETOCONAZOLE]
380 µM: MIC (Aspergillus niger [4]) | MIC (Aspergillus ochraceus [11]) | MIC (Talaromyces funiculosus [12]) | MIC (Aspergillus ochraceus [13]) | MIC (Candida albicans [16])
5700 µM: MFC (Trichoderma viride [10])
2850 µM: MIC (Aspergillus flavus [14])
950 µM: MFC (Aspergillus niger [1]) | MFC (Aspergillus ochraceus [2]) | MFC (Aspergillus fumigatus [6]) | MFC (Candida albicans [9]) | MFC (Talaromyces funiculosus [15])
4750 µM: MIC (Trichoderma viride [5])
3800 µM: MFC (Penicillium ochrochloron [3]) | MFC (Aspergillus flavus [7]) | MIC (Penicillium ochrochloron [8])

CCNc1nc(C)c(C(=O)/C=C/c2ccccc2)s1
36.8 µM: MIC (Trichoderma viride [5]) | MIC (Penicillium ochrochloron [8]) | MIC (Salmonella typhimurium [28]) | MIC (Aspergillus ochraceus [11]) | MIC (Talaromyces funiculosus [12]) | MIC (Candida albicans [16])
110 µM: MIC (Listeria monocytogenes [21]) | MBC (Escherichia coli [22]) | MBC (Staphylococcus aureus [32]) | MBC (Listeria monocytogenes [36]) | MBC (Micrococcus flavus [39])
73.5 µM: MFC (Aspergillus niger [1]) | MFC (Penicillium ochrochloron [3]) | MFC (Aspergillus fumigatus [6]) | MBC (Pseudomonas aeruginosa [25]) | MFC (Candida albicans [9]) | MIC (Escherichia coli [30]) | MFC (Trichoderma viride [10]) | MBC (Bacillus cereus [33]) | MIC (Staphylococcus aureus [35]) | MIC (Bacillus cereus [38]) | MIC (Aspergillus ochraceus [13]) | MIC (Aspergillus flavus [14]) | MIC (Pseudomonas aeruginosa [40]) | MFC (Talaromyces funiculosus [15]) | MBC (Enterococcus faecalis [43])
55.1 µM: MIC (Aspergillus niger [4]) | MIC (Enterococcus faecalis [42])
91.9 µM: MIC (Micrococcus flavus [18]) | MFC (Aspergillus ochraceus [2]) | MFC (Aspergillus flavus [7]) | MBC (Salmonella typhimurium [41])
10: Ratio (Aspergillus fumigatus [17]) | Ratio (Trichoderma viride [19]) | Ratio (Candida albicans [20]) | Ratio (Aspergillus ochraceus [23]) | Ratio (Candida albicans [24]) | Ratio (Aspergillus niger [26]) | Ratio (Penicillium ochrochloron [27]) | Ratio (Pseudomonas aeruginosa [29]) | Ratio (Penicillium ochrochloron [31]) | Ratio (Talaromyces funiculosus [34]) | Ratio (Aspergillus ochraceus [37])
